ChEMBL document CHEMBL4145611, “Discovery of Marinoquinolines as Potent and Fast-Acting Plasmodium falciparum Inhibitors with in Vivo Activity” (J Med Chem, 2018)
Calls of active or inactive are those of the source. No cut-off for these calls is given here.

What was measured:
Plasmodium falciparum [1] = experiment: Plasmodicidal activity against Plasmodium falciparum 3D7A infected in erythrocytes assessed as parasite survival at 10 times IC50 pre-incubated for 48 hrs followed by compound washout and measured after 24 hrs by […] incorporation assay (reference value: 100%); format: functional
Plasmodium berghei [2] = experiment: Antiplasmodial activity against Plasmodium berghei NK65 infected in Swiss mouse assessed as assessed as mouse survival at 20 mg/kg, po administered via gavage for 3 consecutive days post infection measured on day 9 post infection (reference value: 19 +/- 5 days); format: functional
Plasmodium berghei [3] = experiment: Antiplasmodial activity against Plasmodium berghei NK65 infected in Swiss mouse assessed as reduction in parasitemia at 20 mg/kg, po administered via gavage for 3 consecutive days post infection measured on day 5 post infection relative to control; format: functional; parameters: scale not given: the % may be the effect or the level left
Summary of the method: (§1)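 P. berghei NK65 suppressive test: adult Swiss outbred mice (20±2 g) inoculated ip with 1×10^5 infected red cells, randomized to groups, dosed daily for three days by oral gavage or ip injection with test compound at 50 mg/kg in 3% (v/v) DMSO; CQ 20 mg/kg and vehicle groups in parallel. Giemsa-stained tail-blood smears on days 5, 7, 9; inhibition = [(C−T)/C]×100 versus untreated control.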

HepG2 = experiment: Cytotoxicity against human HepG2 cells assessed as reduction in cell viability after 24 hrs by MTT assay; format: cell-based; settings: HepG2, 24 h
Summary of the method: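 HepG2 cells in RPMI-1640 with 10% heat-inactivated serum, seeded 5×10^3 per well, allowed to adhere 18 h at 37 °C, then exposed to compound (400–6.2 µM) for 24 h at 37 °C, 5% CO2. MTT (5 mg/mL) for 3 h, formazan dissolved in DMSO, absorbance 570 nm with 630 nm background; viability as percent of untreated control.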

Plasmodium berghei [4] = experiment: Antiplasmodial activity against Plasmodium berghei NK65 infected in Swiss mouse assessed as reduction in parasitemia at 20 mg/kg, po administered via gavage for 3 consecutive days post infection measured on day 7 post infection relative to control; format: functional; parameters: scale not given: the % may be the effect or the level left; summary of the method: as §1
Plasmodium berghei [5] = experiment: Antiplasmodial activity against Plasmodium berghei NK65 infected in Swiss mouse assessed as reduction in parasitemia at 20 mg/kg, ip administered for 3 consecutive days post infection measured on day 5 post infection relative to control; format: functional; parameters: scale not given: the % may be the effect or the level left; summary of the method: as §1
Plasmodium berghei [6] = experiment: Antiplasmodial activity against Plasmodium berghei NK65 infected in Swiss mouse assessed as reduction in parasitemia at 20 mg/kg, ip administered for 3 consecutive days post infection measured on day 9 post infection relative to control; format: functional; parameters: scale not given: the % may be the effect or the level left; summary of the method: as §1
Plasmodium falciparum [7] = experiment: Plasmodicidal activity against Plasmodium falciparum 3D7A infected in erythrocytes assessed as parasite survival at 10 times IC50 pre-incubated for 24 hrs followed by compound washout and measured after 24 hrs by […] incorporation assay (reference value: 100%); format: functional
Plasmodium berghei [8] = experiment: Antiplasmodial activity against Plasmodium berghei NK65 infected in Swiss mouse assessed as assessed as mouse survival at 20 mg/kg, ip administered for 3 consecutive days post infection measured on day 9 post infection (reference value: 19 +/- 5 days); format: functional
Plasmodium berghei [9] = experiment: Antiplasmodial activity against Plasmodium berghei NK65 infected in Swiss mouse assessed as reduction in parasitemia at 20 mg/kg, po administered via gavage for 3 consecutive days post infection measured on day 9 post infection relative to control; format: functional; parameters: scale not given: the % may be the effect or the level left; summary of the method: as §1
Plasmodium berghei [10] = experiment: Antiplasmodial activity against Plasmodium berghei NK65 infected in Swiss mouse assessed as reduction in parasitemia at 20 mg/kg, ip administered for 3 consecutive days post infection measured on day 7 post infection relative to control; format: functional; parameters: scale not given: the % may be the effect or the level left; summary of the method: as §1
Plasmodium falciparum [11] = experiment: Antiplasmodial activity against chloroquine-sensitive ring form of Plasmodium falciparum 3D7 infected in RBC after 72 hrs by SYBR green assay; format: functional, organism-based; settings: 3D7, Erythrocyte
Summary of the method: (§2)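 Sorbitol-synchronized 3D7 cultures of each stage (or asynchronous) diluted to 0.5% parasitemia, 2% hematocrit, exposed to graded compound concentrations (0.05% DMSO) for 72 h in triplicate. Read-out: lysis buffer (20 mM Tris pH 7.5, 5 mM EDTA, 0.008% saponin, 0.08% Triton X-100) with SYBR green I 1:20000, fluorescence 485/535 nm, uninfected erythrocytes as background; IC50 by curve fitting versus drug-free growth.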

Plasmodium falciparum [12] = experiment: Antiplasmodial activity against Plasmodium falciparum assessed as fractional inhibitory concentration index at IC50 concentration in presence of artesunate by isobologram plot analysis
Plasmodium falciparum [13] = experiment: Antiplasmodial activity against chloroquine/pyrimethamine/sulfadoxine-resistant blood parasite forms of Plasmodium falciparum K1 infected in RBC by SYBR green assay; format: functional, organism-based; settings: K1, Erythrocyte
Summary of the method: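 Sorbitol-synchronised K1 culture, mostly rings, at 0.5% parasitemia and 2% hematocrit exposed to serial compound dilutions (0.05% DMSO) in triplicate. Cells lysed with Tris/EDTA/saponin/Triton buffer containing SYBR green I; fluorescence read at 485/535 nm, uninfected erythrocytes as background. IC50 from curve fit versus drug-free growth.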

Plasmodium berghei [14] = experiment: Antiplasmodial activity against Plasmodium berghei NK65 infected in Swiss mouse assessed as reduction in parasitemia at 50 mg/kg, ip administered for 3 consecutive days post infection measured on day 7 post infection relative to control; format: functional; parameters: scale not given: the % may be the effect or the level left; summary of the method: as §1
Plasmodium falciparum [15] = experiment: Antiplasmodial activity against chloroquine-sensitive asynchronous form of Plasmodium falciparum 3D7 infected in RBC after 72 hrs by SYBR green assay; format: functional, organism-based; settings: 3D7, Erythrocyte; summary of the method: as §2
Plasmodium falciparum [16] = experiment: Antiplasmodial activity against early ring stage of Plasmodium falciparum assessed as decrease in hemozoin accumulation after 32 hrs by UV-Vis spectrophotometry; format: functional, organism-based
Mus musculus [17] = experiment: Toxicity in Swiss mouse assessed as survival at 1000 mg/kg, ip measured up to 30 days; format: organism-based; settings: in vivo, 720 h
Summary of the method: (§3)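 Single 1000 mg/kg dose given to mice by gavage or ip injection, 3 mice per group. Survival and body weight followed against untreated controls over 30 days of observation.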

Plasmodium berghei [18] = experiment: Antiplasmodial activity against liver stage of luciferase-expressing transgenic Plasmodium berghei sporozoites infected in human HepG2 cells administered 18 hrs before infection and measured after 48 hrs by luciferase reporter gene assay; format: functional, organism-based
Summary of the method: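 HepG2 cells (3×10^3) plated overnight; compound (10^-4 to 10^-9 M) added 18 h before infection with 1×10^5 freshly isolated luciferase-expressing P. berghei sporozoites from Anopheles stephensi salivary glands; culture 48 h, luciferase activity taken as parasite viability; atovaquone positive control.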

Mus musculus [19] = experiment: Toxicity in Swiss mouse assessed as effect on body weight at 1000 mg/kg, ip measured after 30 days; format: organism-based; settings: in vivo, 720 h; summary of the method: as §3
Plasmodium berghei [20] = experiment: Antiplasmodial activity against Plasmodium berghei NK65 infected in Swiss mouse assessed as reduction in parasitemia at 50 mg/kg, ip administered for 3 consecutive days post infection measured on day 5 post infection relative to control; format: functional; parameters: scale not given: the % may be the effect or the level left; summary of the method: as §1
Plasmodium berghei [21] = experiment: Antiplasmodial activity against Plasmodium berghei NK65 infected in Swiss mouse assessed as reduction in parasitemia at 50 mg/kg, po administered via gavage for 3 consecutive days post infection measured on day 5 post infection relative to control; format: functional; parameters: scale not given: the % may be the effect or the level left; summary of the method: as §1
Plasmodium falciparum [22] = experiment: (§4) Antiplasmodial activity against of male Plasmodium falciparum NF54 gametocytes assessed as inhibition of xanthurenic acid-stimulated gamete formation at 1 uM preincubated for 24 to 48 hrs followed by xanthurenic acid stimulation and measured after 20 mins by automated time-lapse microscopy relative to control; format: functional
Summary of the method: (§5)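 Mature NF54 gametocytes exposed to 1 µM compound (DMSO ≤0.25%) for 24 or 48 h, then activated by cooling 37→26 °C with 2.5 µM xanthurenic acid. Male: exflagellation by automated time-lapse microscopy at 20 min, three readings per well. Female: after 24 h at 26 °C, Cy3 anti-Pfs25 staining, four fields counted. Inhibition versus DMSO and 20 µM Gentian Violet controls; four independent repeats.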

Plasmodium berghei [23] = experiment: Antiplasmodial activity against Plasmodium berghei NK65 infected in Swiss mouse assessed as mouse survival at 50 mg/kg, po administered for 3 consecutive days post infection measured on day 9 post infection (reference value: 19 +/- 5 days); format: functional
Plasmodium berghei [24] = experiment: Antiplasmodial activity against Plasmodium berghei NK65 infected in Swiss mouse assessed as reduction in parasitemia at 50 mg/kg, po administered via gavage for 3 consecutive days post infection measured on day 9 post infection relative to control; format: functional; parameters: scale not given: the % may be the effect or the level left; summary of the method: as §1
Plasmodium berghei [25] = experiment: Antiplasmodial activity against Plasmodium berghei NK65 infected in Swiss mouse assessed as assessed as mouse survival at 50 mg/kg, ip administered via gavage for 3 consecutive days post infection measured on day 9 post infection (reference value: 19 +/- 5 days); format: functional
Plasmodium falciparum [26] = experiment: Antiplasmodial activity against chloroquine-sensitive schizont form of Plasmodium falciparum 3D7 infected in RBC after 72 hrs by SYBR green assay; format: functional, organism-based; settings: 3D7, Erythrocyte; summary of the method: as §2
Plasmodium falciparum [27] = experiment: Antiplasmodial activity against early ring stage form of Plasmodium falciparum assessed as induction of alterations in parasite morphology at 10 times IC50 concentration after 8 to 16 hrs by microscopic analysis; format: functional, organism-based
Mus musculus [28] = experiment: Toxicity in Swiss mouse assessed as effect on body weight at 1000 mg/kg, po measured after 30 days; format: organism-based; settings: in vivo, 720 h; summary of the method: as §3
Mus musculus [29] = experiment: Toxicity in Swiss mouse assessed as survival at 1000 mg/kg, po measured up to 30 days; format: organism-based; settings: in vivo, 720 h; summary of the method: as §3
Plasmodium falciparum [30] = experiment: as §4, with “female” for “male”; format: functional; summary of the method: as §5
Plasmodium falciparum [31] = experiment: Antiplasmodial activity against chloroquine-sensitive trophozoite form of Plasmodium falciparum 3D7 infected in RBC after 72 hrs by SYBR green assay; format: functional, organism-based; settings: 3D7, Erythrocyte; summary of the method: as §2
Plasmodium berghei [32] = experiment: Antiplasmodial activity against Plasmodium berghei NK65 infected in Swiss mouse assessed as reduction in parasitemia at 50 mg/kg, po administered via gavage for 3 consecutive days post infection measured on day 7 post infection relative to control; format: functional; parameters: scale not given: the % may be the effect or the level left; summary of the method: as §1
Plasmodium falciparum [33] = experiment: Antiplasmodial activity against early ring stage of Plasmodium falciparum assessed as increase in free heme levels after 32 hrs by UV-Vis spectrophotometry; format: functional, organism-based
Plasmodium falciparum [34] = experiment: Antiplasmodial activity against chloroquine-sensitive blood parasite forms of Plasmodium falciparum 3D7 infected in RBC by SYBR green assay; format: functional, organism-based; settings: 3D7, Erythrocyte
Summary of the method: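 3D7 blood-stage cultures, sorbitol-synchronized twice beforehand, used at 5-10% parasitemia with >80% rings, diluted to 0.5% parasitemia and 2% hematocrit with graded compound (0.05% DMSO), triplicate; artesunate and chloroquine controls. SYBR green I lysis-buffer fluorescence at 485/535 nm; IC50 from curve fit relative to drug-free medium.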

Plasmodium berghei [35] = experiment: Antiplasmodial activity against Plasmodium berghei NK65 infected in Swiss mouse assessed as reduction in parasitemia at 50 mg/kg, ip administered for 3 consecutive days post infection measured on day 9 post infection relative to control; format: functional; parameters: scale not given: the % may be the effect or the level left; summary of the method: as §1

CCN(CC)CCCC(C)Nc1ccnc2cc(Cl)ccc12 (centres undefined) [CHLOROQUINE]
Survival (Plasmodium falciparum [1]): 8% | Survival (Plasmodium berghei [2]): >30 days | Activity (Plasmodium berghei [3]): 100% | EC50 (HepG2): 384000 nM | Activity (Plasmodium berghei [4]): 100% | Activity (Plasmodium berghei [5]): 100% | Activity (Plasmodium berghei [6]): 100% | Survival (Plasmodium falciparum [7]): 16% | Survival (Plasmodium berghei [8]): >30 days | Activity (Plasmodium berghei [9]): 100% | Activity (Plasmodium berghei [10]): 100%

COc1ccc2c(c1)nc(-c1ccc(NC(=O)OC(C)(C)C)cc1)c1[nH]ccc12
IC50 (Plasmodium falciparum [11]): 39 nM | Survival (Plasmodium falciparum [1]): 6% | FIC (Plasmodium falciparum [12]): 1 | IC50 (Plasmodium falciparum [13]): 41 nM | Activity (Plasmodium berghei [14]): 34% | IC50 (Plasmodium falciparum [15]): 33 nM | Activity (Plasmodium falciparum [16]): Dose-dependent effect | Activity (Mus musculus [17]): Non-Toxic | IC50 (Plasmodium berghei [18]): 76 nM | Activity (Mus musculus [19]): Non-Toxic | Activity (Plasmodium berghei [20]): 61% | Activity (Plasmodium berghei [21]): 62% | inhibition at 1 µM (Plasmodium falciparum [22]): 7% | Survival (Plasmodium berghei [23]): 25 days | Activity (Plasmodium berghei [24]): 55% | Survival (Plasmodium berghei [25]): 24 days | IC50 (Plasmodium falciparum [26]): 28 nM | Activity (Plasmodium falciparum [27]): Active | Activity (Mus musculus [28]): Non-Toxic | Activity (Mus musculus [29]): Non-Toxic | inhibition at 1 µM (Plasmodium falciparum [30]): 2% | IC50 (Plasmodium falciparum [31]): 50 nM | Survival (Plasmodium falciparum [7]): 14% | Activity (Plasmodium berghei [32]): 54% | Activity (Plasmodium falciparum [33]): Dose-dependent effect | IC50 (Plasmodium falciparum [34]; read-out: IC50): 39 nM | IC50 (Plasmodium falciparum [34]; read-out: pIC50 (converted)): 39.8 nM | Activity (Plasmodium berghei [35]): 58%
